Data: ChEMBL document CHEMBL3085728, “Conformational modifications of gB from herpes simplex virus type 1 analyzed by synthetic peptides” (J Med Chem, 2013)
Activity calls are given as the source filed them. No cut-off for these calls is given here.

Columns and labels:
Human alphaherpesvirus 1 [1] = assay: Antiviral activity against Herpes simplex virus type 1 assessed as inhibition of viral entry into African green monkey Vero cells at 20 to 200 uM compound treated post viral titration for 30 mins measured 48 hrs post viral titration by plaque formation assay; type: functional, organism-based
Human alphaherpesvirus 1 [2] = assay: Antiviral activity against Herpes simplex virus type 1 assessed as inhibition of viral entry into African green monkey Vero cells compound co-treated with cells and viral inoculum for 45 mins measured after 48 hrs by plaque formation assay; type: functional, organism-based; conditions: Human alphaherpesvirus 1, Vero
Procedure, shortened: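 Cotreatment: Vero cells exposed to peptide (10–200 μM, serum-free DMEM) together with serial dilutions of LacZ HSV-1 inoculum for 45 min at 37 °C. Nonpenetrated virus inactivated by pH 3.0 citrate, then 48 h at 37 °C in DMEM with CMC; X-gal staining, plaques counted. Triplicates; inhibition percentage vs no-peptide control.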

Vero = assay: Cytotoxicity against African green monkey Vero cells at 10 to 500 uM after 24 hrs by LDH assay; type: cell-based; conditions: chlorocebus sabaeus
Procedure, shortened: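 Vero monolayers exposed to peptides at 10, 50, 100, 200, 250 and 500 μM for 24 h; viability read by lactate dehydrogenase release with a commercial cytotoxicity detection kit, compared against untreated cells.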

Human alphaherpesvirus 1 [3] = assay: Antiviral activity against Herpes simplex virus type 1 assessed as inhibition of viral entry into African green monkey Vero cells at 100 uM compound preincubated with virus for 45 mins followed by viral titration measured 48 hrs post viral titration by plaque formation assay relative to control; type: functional; conditions: Human alphaherpesvirus 1, Vero

IC50 (Human alphaherpesvirus 1 [2]) | Substance | inhibition (Human alphaherpesvirus 1 [1]) | Activity (Vero) | inhibition at 100 µM (Human alphaherpesvirus 1 [3])
60 µM | H-FARLQFTYNHIQRHVRDMEGR-OH | inactive | Non-toxic | 100%
 | H-YNHIQRHVNDMLGR-OH | inactive | Non-toxic | 100%
 | H-YNHIQRHVNDMLGRVKKAWEE-OH |  | Non-toxic | 
